Laboratory results published in PMC10907227 (Nature methods, 2020).
Converted amounts (≈) assume the structure as drawn. “Also recorded” adds a separate entry of the source. Blank lines part the entries; values can stand above or below the molecule they belong to.

Key:
[1] = Solubility testing in PEG-300-based injectable formulation; type: physicochemical; conditions: for Maximum soluble dose: IP injection, injectable formulation; for Relative solubility in the PEG-300-based formulation: comparison in words; for Maximum amount that could be administered IP in the PEG-300 formulation: injection volume limit of ~0.5 mL, mice
Procedure, shortened: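 Formulation: 10% ethanol (v/v), 10% glycerol (v/v), 10% 2-hydroxypropyl-β-cyclodextrin (w/v), 35% PEG-300 (v/v) in water. Pre-weighed compound was dissolved or suspended in ethanol, then combined with the other components and vortexed 15 min to make a 28 mM solution or suspension. […] IP dose was limited by an injection volume of ~0.5 mL.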

AkaLuc = AkaLuc with AkaLumine, intrapulmonary locations; cited from earlier work
Antares [2] = target: T1, Antares (Oplophorus gracilirostris, UniProt Q9GV45, A31E/A60N/A81I/F95D/I117V/K70R/L54V/L99Q/M102K/N193R/P142E/Q151K/Q38R/Q45L/V71I/Y165I); test: Decay of Antares luminescence signal over time; type: biochemical; conditions: purified Antares, 60 min
Antares [3] = target: T1, Antares
Orange CaMBI [4] = type: in vivo, mice; conditions: sustained-release HFz (P-407)
Procedure, shortened: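 Transgenic mice doubly hemizygous for albumin-Cre and CAG-LSL-Orange CaMBI 110, abdominal hair removed, anesthetized with IP ketamine 200 mg/kg in 100 µL water. Test compound given with poloxamer-407 in 480 µL water. Imaged in a lab-built system, time-lapse with <1 s exposures on a consumer digital camera, with vasopressin given. Decay fitted as monoexponential.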

Antares [5] = target: T1, Antares; test: Hydrodynamic transfection and bioluminescence imaging of nude mice; type: in vivo
[6] = type: in vivo, mice
Procedure, shortened: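 Male C57Bl/6 mice, 4 months old, received three daily IP injections: 12 mg P-407 in 480 µL water; 12 mg P-407 plus 1.7 mg test compound in 480 µL water; or test compound in P-407 at 1.3 or 4.2 µmol. Body weight was tracked. On day 4 mice were euthanized by CO2 and cardiac exsanguination, with terminal blood taken for CBC and serum biochemistry. Lung, liver and kidney were examined histologically.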

Antares [7] = target: T1, Antares; test: Enzymatic analysis of Antares with furimazine analogs; type: biochemical; conditions: purified Antares; for Vmax and thereby kcat compared to furimazine: DPBS with 0.01% FBS
Antares [8] = target: T1, Antares; test: Spectral analysis of Antares with furimazine analogs; type: biochemical; conditions: 400 to 700 nm
[9] = Substrate stability at 37 °C in DPBS with or without 10% FBS; type: in vitro ADME
physchem = conditions: aqueous with cosolvent or surfactant or cyclodextrin
[10] = previously published PEG-300-based aqueous formulation; cited from earlier work
Orange CaMBI [11] = conditions: liver; cited from earlier work
Antares [12] = target: T1, Antares; conditions: limited amount of furimazine that can be administered; cited from earlier work
[13] = 1.3 μmol IP, PEG-300 formulation, mouse liver

Maximum soluble dose [1]: 4 µmol
Compound: Oc1c(Cc2ccccc2)nc2c(-c3ccncc3)nc(-c3ccccc3)cn12 [8pyDTZ, reference compound]

Compound: CN(C)c1ccc(/C=C/C=C/C2=N[C@@H](C(=O)O)CS2)cc1 [AkaLumine]
Detectable light per reporter molecule relative to FLuc and D-luciferin (AkaLuc): ~ 13 times

Maximum soluble dose [1]: 1 µmol
Compound: O=c1c(Cc2ccccc2)nc2c(-c3ccccc3)[nH]c(-c3ccccc3)cn1-2 [DTZ, diphenylterazine, reference compound]

Compound: O=c1c(Cc2ccco2)nc2c(Cc3ccccc3)[nH]c(-c3ccc(O)cc3)cn1-2 [compound A, 8-benzyl-2-(furan-2-ylmethyl)-6-(4-hydroxyphenyl)imidazo[1,2-a]pyrazin-3(7H)-one]
Decrease of light output over time compared with the other substrates (Antares [2]): decreased more rapidly over time | Total integrated output compared with furimazine (Antares [3]; 1.3 μmol IP, PEG-300 vehicle, liver): more total integrated output | Appearance at 28 mM in the PEG-300-based formulation ([1]; 28 mM, backlit image): insoluble pellet

Compound: O=c1c(Cc2ccco2)nc2c(Cc3ccccc3)[nH]c(-c3cccc(O)c3)cn1-2 [compound B, 8-benzyl-2-(furan-2-ylmethyl)-6-(3-hydroxyphenyl)imidazo[1,2-a]pyrazin-3(7H)-one]
Time signals were bright enough to be seen by the naked eye in the dark (Orange CaMBI [4]): > 1 h | Time of peak brightness after substrate injection (Orange CaMBI [4]; liver): 24 min | Time after injection at which brightness dropped to half of its peak (Orange CaMBI [4]; monoexponential kinetics): ~ 60 min | Integrated signal over 20 min compared with Antares2-DTZ (Antares [5]; 4.2 μmol HFz IP): significantly exceed that of Antares2-DTZ | Integrated signal over 20 min compared with LumiScarlet-8pyDTZ (Antares [5]; 4.2 μmol HFz IP): appeared higher than that of LumiScarlet-8pyDTZ, but narrowly missed statistical significance | Persistence of emission (Antares [5]; 4.2 μmol HFz IP, 20 min): uniquely sustained emission | Saturating dose (Antares [3]; IP, PEG-300 formulation, liver): 4.2 µmol | Light (brightness) relative to the maximum/saturating dose of furimazine (Antares [3]; substrate at saturating (maximal) dose, IP, Antares-expressing transgenic mice): approximately four-fold | Gross examination of organs and histology of liver, lung and kidney ([6]; HFz with P-407, three daily IP injections, listed as HFz): no signs of toxicity; also recorded: no abnormalities were found | Relative solubility in the PEG-300-based formulation [1]: noticeably more soluble than compounds A and C | Maximum amount that could be administered IP in the PEG-300 formulation [1]: up to 13.3 μmol | kcat/KM compared to furimazine (Antares [7]): higher kcat/KM

Maximum amount that could be administered IP in the PEG-300 formulation [1]: 4.2 µmol
Compound: Nc1cccc(-c2cn3c(=O)c(Cc4ccco4)nc-3c(Cc3ccccc3)[nH]2)c1 [compound C, 6-(3-aminophenyl)-8-benzyl-2-(furan-2-ylmethyl)imidazo[1,2-a]pyrazin-3(7H)-one]

Compound: O=c1c(Cc2ccco2)nc2c(Cc3ccccc3)[nH]c(-c3cccc(O)c3F)cn1-2 [compound D, 8-benzyl-6-(2-fluoro-3-hydroxyphenyl)-2-(furan-2-ylmethyl)imidazo[1,2-a]pyrazin-3(7H)-one]
Effect on emission spectrum of Antares (Antares [8]): do not alter the emission spectrum of Antares | Stability in serum compared to furimazine [9]: retaining the improved stability in serum | Signal output compared with HFz (Antares [3]; [13]): brighter signal outputs than HFz | Vmax and thereby kcat compared to furimazine (Antares [7]): improved Vmax and thereby kcat versus furimazine

Compound: Nc1cccc(-c2cn3c(=O)c(Cc4ccco4)nc-3c(Cc3ccccc3)[nH]2)c1F [compound E, 6-(3-amino-2-fluorophenyl)-8-benzyl-2-(furan-2-ylmethyl)imidazo[1,2-a]pyrazin-3(7H)-one]
Effect on emission spectrum of Antares (Antares [8]): do not alter the emission spectrum of Antares | Stability in serum compared to furimazine [9]: retaining the improved stability in serum | Improvement of signal output over HFz (Antares [3]; [13]): approximately three-fold | Signal output compared with HFz (Antares [3]; [13]): brighter signal outputs than HFz | Vmax and thereby kcat compared to furimazine (Antares [7]): improved Vmax and thereby kcat versus furimazine

Compound: Nc1cccc(-c2cn3c(=O)c(Cc4ccco4)nc-3c(Cc3ccccc3F)[nH]2)c1F [compound F, 6-(3-amino-2-fluorophenyl)-8-(2-fluorobenzyl)-2-(furan-2-ylmethyl)imidazo[1,2-a]pyrazin-3(7H)-one]
Brightness compared with AkaLuc with AkaLumine (Antares [5]; 1.3 μmol FFz IP, not statistically significant): tended to produce more brightness | solubility (physchem): 8.8 mM (≈ 3810 µg/mL) | Peak signal compared to compound E (Antares [3]; 1.3 μmol, in vivo): further increase in peak signal | Light from mouse liver, 1.3 μmol FFz compared with 4.2 μmol HFz (Antares [3]; IP): more light | Light, 4.2 μmol compared with 1.3 μmol of FFz (Antares [3]; IP): more light | Body weight, blood chemistry, or histology ([6]; 1.3 μmol FFz in P-407 daily for three days): No abnormalities | Blood chemistry ([6]; 4.2 μmol FFz, daily for three days): abnormal blood chemistry | Dose that can be safely administered ([6]; in P-407, IP, mice): 1.3 µmol | Vmax and thereby kcat compared to compound E (Antares [7]): higher Vmax and thereby kcat

Compound: O=c1c(Cc2ccco2)nc2c(Cc3ccccc3)[nH]c(-c3ccccc3)cn1-2 [furimazine]
Maximum dosage limited by poor aqueous solubility [10]: 1.3 µmol | Duration of previous Orange CaMBI imaging sessions (Orange CaMBI [11]): ≤ 6 min | Photon output of Antares relative to FLuc in vivo (Antares [12]): ~ three-fold | Solubility in the PEG-300-based formulation ([1]; 35% PEG-300, 10% ethanol, 10% glycerol, 10% hydroxypropylcyclodextrin in water): 2.8 mM (≈ 1070 µg/mL) | Relative solubility in the PEG-300-based formulation [1]: more soluble than DTZ
